# Source: PubChem BioAssay
# Most compounds without a hit are left out; they make up all but 2.3% or so of the library.
# TRPC4 potent – allosterically enhances the mouse TRPC4 cation channel | AID 2227 | Q9QUQ5 | B-score at 10 µM | HEK293 TRPC4beta/mu-opioid, DAMGO EC20, Fluo-4 Ca2+ flux; active compounds read high | 310,000 compounds, 0.42% hits;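 active = B-score of calcium response area above 5 SD of library B-scores, with initial fluorescence ratio within 5 SD of library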;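 also: B-score of integrated fluorescence ratio over time as area under calcium response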
# TRPC6 act – activators of mouse TRPC6 channel. Q61143. HEK293-TRPC6 membrane potential dye fluorescence; active compounds read high. B-score at 10 µM. 310,000 compounds, 0.13% hits. AID 2550;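 active = B-score of the integrated fluorescence ratio above library mean plus 3 SD, and starting fluorescence ratio within library mean plus 5 SD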;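 also: higher score means more depolarization so channel activation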
# Target sequence (Q61143 whole entry, looked up): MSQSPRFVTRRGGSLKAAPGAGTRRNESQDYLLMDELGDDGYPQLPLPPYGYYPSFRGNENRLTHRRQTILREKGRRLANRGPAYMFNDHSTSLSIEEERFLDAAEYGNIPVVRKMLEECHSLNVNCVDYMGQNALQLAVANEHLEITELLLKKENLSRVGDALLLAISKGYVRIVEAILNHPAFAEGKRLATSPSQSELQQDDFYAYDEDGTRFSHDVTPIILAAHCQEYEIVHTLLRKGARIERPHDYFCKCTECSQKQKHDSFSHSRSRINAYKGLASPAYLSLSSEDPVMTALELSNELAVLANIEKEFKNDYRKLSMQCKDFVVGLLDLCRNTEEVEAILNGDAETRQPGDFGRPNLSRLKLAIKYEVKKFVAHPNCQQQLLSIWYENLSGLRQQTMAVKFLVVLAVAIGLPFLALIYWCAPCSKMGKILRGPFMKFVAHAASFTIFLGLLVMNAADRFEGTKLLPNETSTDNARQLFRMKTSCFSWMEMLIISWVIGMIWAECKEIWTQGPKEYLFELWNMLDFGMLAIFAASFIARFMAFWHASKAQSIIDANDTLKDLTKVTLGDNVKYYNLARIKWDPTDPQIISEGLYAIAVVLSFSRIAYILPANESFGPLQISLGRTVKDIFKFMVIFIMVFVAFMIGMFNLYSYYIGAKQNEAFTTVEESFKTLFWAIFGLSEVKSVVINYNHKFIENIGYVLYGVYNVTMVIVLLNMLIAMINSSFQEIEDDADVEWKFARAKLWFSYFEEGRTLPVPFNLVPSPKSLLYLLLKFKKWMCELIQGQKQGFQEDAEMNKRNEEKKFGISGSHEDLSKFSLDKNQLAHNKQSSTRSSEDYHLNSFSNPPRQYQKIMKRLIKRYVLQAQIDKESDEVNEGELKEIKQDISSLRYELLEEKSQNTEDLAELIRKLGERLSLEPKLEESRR
# TRPC6 inhibitor – blocks the mouse TRPC6 cation channel | HEK293-TRPC6, membrane potential dye, ACh-evoked depolarization; active compounds read low | Q61143 | B-score at 10 µM | 310,000 compounds, 1.1% hits;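 active = B-score under library mean minus 3 SD, initial fluorescence not abnormally high, positive integrated signal ratio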;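 also: B-score derived from integrated fluorescence ratio over the kinetic read; more negative B-score means stronger inhibition of depolarization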
# TRPC4 act – activators of mouse TRPC4 channel. 310,000 compounds, 0.49% hits. B-score at 10 µM. HEK293 TRPC4beta/mu-opioid, Fluo4 calcium fluorescence; active compounds read high. Q9QUQ5;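 active = B-score above 5 SD of library B-scores, and initial fluorescence ratio not above library mean plus 5 SD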;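 also: positive B-score marks a calcium rise read as TRPC4 activation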
#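 Material: TRPC4beta and mu-opioid receptor HEK293 stable cells | Incubation: 45 min room-temperature Fluo4 loading, 110 s read | Detection: Kinetic Fluo4 calcium fluorescence | Measure: Integrated baseline-normalised fluorescence ratio, converted to per-well B score | Benchmarks: Low control buffer alone, high control maximal DAMGO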
# TRPC4 block – TRPC4 (mouse) channel inhibition; 300,000 compounds, 0.39% hits; Q9QUQ5; HEK293 TRPC4beta/mu-opioid, DAMGO-evoked Fluo4 calcium flux; active compounds read low; AID 2247; B-score at 10 µM;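 active = B-score over 3 SD under the library average, no early fluorescence shift, positive overall ratio signal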
#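 Assay system: Stable TRPC4beta/mu-opioid receptor HEK293 cells | Reagent: DAMGO in two steps, submaximal then maximal | Compound dosing: Single concentration per test compound | Signal: Fluo4 Ca2+ flux fluorescence | Evaluation: Per-well B score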
# TRPC4 spec 2 – second check of whether TRPC6 inhibitors also affect mouse TRPC4; shares compounds with TRPC6 inhibitor; HEK293 TRPC4/MOR, membrane potential dye fluorescence; channel activated by saturating DAMGO dose; inhibition, % at 10 µM; 920 compounds, 42% hits; AID 2776;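 active = compounds whose fluorescence signal differed from control wells by over 3 SD, either direction, in both duplicate plates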
# TRPC4 spec – tests whether TRPC6 inhibitors also affect mouse TRPC4 | shares compounds with TRPC6 inhibitor | HEK293 TRPC4/mu-opioid, membrane potential fluorescence | activity change, negative = inhibition, % at 10 µM | 920 compounds, 61% hits | AID 2777;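 active = rise or fall in signal beyond 3 SD of buffer-only wells in both replicate plates, either sign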;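 also: integrated kinetic ratio of fluorescence range over baseline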
# HEK293 MPD ctr 2-1 – second counter-screen for TRPC6 inhibitors: parental HEK293 cells; 920 compounds, 31% hits; parental HEK293 membrane potential dye fluorescence; maximal acetylcholine challenge after compound addition; shares compounds with TRPC6 inhibitor; signal change vs control, % at 10 µM;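 active = membrane potential signal moving either way by over 3 SD of the maximum-effect control, in both duplicate plates, meaning non-specific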
# HEK293 MPD ctr-1 – parental HEK293 nonspecific activity of TRPC6 inhibitors | 920 compounds, 60% hits | parental HEK293 membrane potential dye fluorescence | shares compounds with TRPC6 inhibitor | membrane potential signal change, % at 10 µM | AID 2780;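 active = membrane potential signal shifting up or down by more than 3 SD of buffer-only wells, on both duplicate plates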
# HEK293 MPD ctr-2 – counter-screen for TRPC6 modulators: effect in parental HEK293 cells; shares compounds with TRPC6 inhibitor; membrane potential dye fluorescence; membrane potential signal change, % at 10 µM; 2,400 compounds, 51% hits;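 active = membrane potential signal moves up or down beyond 5 SD from buffer-only wells, on both duplicate plates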
# HEK293 MPD ctr 2-2 – second counter-screen for TRPC6 modulators: effect in parental HEK293 cells; 2,400 compounds, 14% hits; AID 488926; membrane potential dye fluorescence; after compound, maximal acetylcholine stimulation; inhibition, % at 10 µM; shares compounds with TRPC6 inhibitor;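 active = membrane potential signal drops by more than 5 SD from the mean control signal, in both duplicate plates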;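 also: plate controls were acetylcholine ECmax control wells for no effect and buffer only wells for full effect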
# TRPC4/MOR mod – selectivity of TRPC6 modulators against mouse TRPC4; 2,400 compounds, 69% hits; AID 488927; shares compounds with TRPC6 inhibitor; percent change from control (negative = decrease, positive = increase), % at 10 µM; HEK293 TRPC4/mu-opioid, membrane potential fluorescence;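 active = membrane potential signal moved up or down beyond 5 SD of buffer control wells, in both duplicate plates, actives on both sides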;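 also: plate controls were assay buffer wells for no effect and DAMGO maximal-effect wells for full effect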
# TRPC4/MOR inh 2 – mouse TRPC4 off-target activity of TRPC6 modulators, second screen; inhibition, % at 10 µM; shares compounds with TRPC6 inhibitor; AID 488928; 2,400 compounds, 55% hits; HEK293 TRPC4/mu-opioid, membrane potential dye fluorescence; stimulated with maximal-effect DAMGO;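 active = drop in membrane potential signal beyond 5 SD of the control wells in both duplicate plates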;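 also: TRPC4 counter screen for TRPC6 hits run under conditions tuned for TRPC6 not TRPC4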
# TRPC6 inh conf – confirmation of mouse TRPC6 inhibitors; HEK293-TRPC6, membrane potential dye, ACh-evoked depolarization; inhibition, % at 10 µM; shares compounds with TRPC6 inhibitor; 3,300 compounds, 43% hits; AID 488960;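 active = fluorescence ratio falls more than 5 SD below the full-stimulation control mean, in both duplicate runs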;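 also: integrated fluorescence ratio of peak minus minimum over baseline after agonist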
# TRPC6 act conf – confirmation of mouse TRPC6 activators. shares compounds with TRPC6 inhibitor. HEK293-TRPC6 membrane potential dye fluorescence, FDSS. activation, % at 10 µM. 2,800 compounds, 11% hits. AID 488961;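 active = ratio signal rise beyond 5 SD above unstimulated control wells' mean, seen in both duplicate runs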;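 also: plate controls were buffer EC0 wells for no effect and acetylcholine ECmax response for full effect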
# Starred values were filed as active, the others as inactive; i = inactive; / = no result given; ! = not confirmed by another sample.
SMILES,TRPC4 potent,TRPC6 act,TRPC6 inhibitor,TRPC4 act,TRPC4 block,HEK293 MPD ctr-2,HEK293 MPD ctr 2-2,TRPC4/MOR mod,TRPC4/MOR inh 2,TRPC6 inh conf,TRPC6 act conf,others
O=C(NCCc1ccc(Cl)cc1)c1cccc(NC2=NC3CS(=O)(=O)CC3S2)c1 (configuration not stated),i,i,i,i,i,/,/,/,/,/,/,
Cc1ccc(-n2nnnc2SCC(=O)Nc2ccc(N3CCN(C)CC3)cc2)c(C)c1,i,i,i,i,i,/,/,/,/,/,/,
O=C1N/C(=C/c2ccc(N3CCOCC3)o2)C(=O)N1c1cccc(Cl)c1,i,19*,i,i,i,120%*,i,34%*,i,i,i,
CCOC(=O)c1c(NC(=O)c2ccco2)sc2c1CCCCC2,i,i,i,i,i,/,/,/,/,/,/,
O=c1cc(C(F)(F)F)[nH]c2ccc(C(F)(F)F)cc12,i,i,-7*,i,i,/,/,/,/,105%*,/,TRPC4 spec 2=i;TRPC4 spec=15%*;HEK293 MPD ctr 2-1=i;HEK293 MPD ctr-1=11%*
COc1ccc(-c2cn3cc([N+](=O)[O-])ccc3n2)cc1OC,i,i,-5*,i,i,-111%*,i,-22%*,30%*,i,i,
O=C(Nc1ccc(F)c(Cl)c1)C1CC(=O)N(Cc2ccccc2)C1 (configuration not stated),i,i,-6.1*,i,i,i,i,-8.5%*,i,i,i,
O=c1[nH]c(CN2CCN(C/C=C/c3ccccc3)CC2)nc2cc(Cl)ccc12,i,i,-5.3*,i,i,i,i,8.5%*,44%*,i,i,
CN(C)c1ccc(Nc2nc(N)c3ccccc3n2)cc1,i,i,-7.3*,i,i,-182%*,90%*,-45%*,86%*,84%*,i,
CCN(CC)CCOC(=O)c1ccc(NC(=O)C2(c3ccccc3)CCCC2)cc1,i,i,-5.2*,i,i,125%*,i,16%*,58%*,i,/,
CC(C)CCN1C(=O)c2ccc(C(=O)Nc3ccc(Br)cc3C(=O)O)cc2C1=O,i,i,i,i,i,/,/,/,/,/,/,
Cc1ccc(/C=c2\sc3n(c2=O)CN(c2ccc(Br)cc2)CN=3)o1,i,i,-5.6*,i,i,i,i,i,i,i,i,
CC(C)(C)NC(=O)c1cccc2c1OC(C)(C)C2,i,i,i,i,i,/,/,/,/,/,/,
Cc1ccc(C)n1-c1nnc(N2CCC(C(=O)NCCCN3CCN(C)CC3)CC2)s1,i,i,i,i,i,/,/,/,/,/,/,
CC(=O)N(C)c1ccc(OCC(O)Cn2c3ccc(Cl)cc3c3cc(Cl)ccc32)cc1 (configuration not stated),i,i,i,i,i,/,/,/,/,/,/,
COc1ccccc1-n1c(=O)c2c3c(sc2n2c(=S)[nH]nc12)CCC3,i,i,i,i,i,/,/,/,/,/,/,
O=C(N/N=C/c1cccc([N+](=O)[O-])c1)c1cc[n+](CCO)cc1,i,i,-5.7*,i,i,-88%*,i,-22%*,i,i,i,
CC(OC(=O)CNC(=O)c1ccccc1F)C(=O)Nc1nc(-c2ccccc2)cs1 (configuration not stated),i,i,i,i,-6*,/,/,/,/,/,/,
CC1CCCN(C(=O)COc2ccc(-c3ccccc3)cc2)C1 (configuration not stated),i,i,-6*,i,i,i,i,10%*,i,i,/,
COC(=O)c1cc(-c2ccc(Cl)cc2)n[nH]1,i,i,i,i,i,/,/,/,/,/,/,
Cc1ccc2oc(=O)c3cnn(CC(=O)NC4CCN(Cc5ccccc5)CC4)c3c2c1,i,i,i,107*,i,/,/,/,/,/,/,
O=C(Nc1ccc(Cl)c(C(F)(F)F)c1)[C@@H]1CC=C[C@@H]2CCN(C3CC3)C(=O)[C@@H]21,i,i,i,i,i,/,/,/,/,/,/,
O=C(Nc1ccc2nccnc2c1)c1cnccn1,i,i,-5.8*,i,i,-272%*,i,-48%*,42%*,49%*,i,
CC(C)NC(=O)c1sc(=S)n2c1[nH]c(=O)c1ccc(C(=O)NCCc3ccc(Cl)cc3)cc12,i,i,i,i,i,/,/,/,/,/,/,
O=C(c1cccs1)N1CCN(C23CC4CC(CC(C4)C2)C3)CC1,i,i,-6.3*,i,i,114%*,i,18%*,i,44%*,/,
CCCCCCCCCCOC(=O)C[N+](C)(C)C/C=C(/C)Cl,i,i,-5.3*,i,i,134%*,i,30%*,42%*,64%*,/,
COC(=O)c1ccc(OC)c(Cn2c(=O)n(C)c(=O)c3ccccc32)c1,i,i,i,i,i,/,/,/,/,/,/,
